Results gathered from unrelated publications.
Lines come from different studies, so protocols differ. Values after ≈ are worked out from the molar mass of the structure shown.

`O=C(O[C@@H]1O[C@@H]2COC(=O)c3cc(O)c(O)c(O)c3-c3c(cc(O)c(O)c3O)C(=O)O[C@H]([C@H]1O)[C@@H]2O)c1cc(O)c(O)c(O)c1` has an inhibition zone of 14 mm (Streptococcus gordonii; microbial growth, disc diffusion; 500 µg/disc).
`Cc1cccc(N=C2C(=O)Nc3ccccc32)c1` has an IC50 of 51.9 µM (B16; cell growth or viability, MTT; 48 h).
`C[C@@H]1O[C@@H](OC[C@H]2O[C@@H](Oc3c(-c4ccc(O)c(O)c4)oc4cc(O)cc(O)c4c3=O)[C@H](O)[C@@H](O)[C@@H]2O)[C@H](O)[C@H](O)[C@H]1O` has an MBC of 400 µg/mL (Streptococcus gordonii; microbial killing, broth dilution).
`C[C@@H](O)[C@H]1C(=O)N2C(C(=O)O)=C(S[C@@H]3CN[C@H](C(=O)N(C)C)C3)[C@H](C)[C@H]12` gave an MIC of 16 µg/mL (≈ 41.7 µM) (Acinetobacter baumannii; microbial growth, broth dilution; ATCCBAA1605).
For `COc1cc(N=C2C(=O)Nc3ccccc32)cc(OC)c1`, the IC50 was 3.02 µM (B16; cell growth or viability, MTT; 48 h).
`CC1(C)S[C@@H]2[C@H](NC(=O)[C@H](N)c3ccc(O)cc3)C(=O)N2[C@H]1C(=O)O` gave an MIC of greater than 64 µg/mL (Acinetobacter baumannii; microbial growth, broth dilution; ATCC19606).
The IC50 of `CC(C)c1cccc(C(C)C)c1N=C1C(=O)N(Cc2cccc(Cl)c2)c2ccccc21` is reported as 40.9 µM (B16; cell growth or viability, MTT; 48 h).
`CO/N=C(\C(=O)N[C@@H]1C(=O)N2C(C(=O)O)=CCS[C@H]12)c1csc(N)n1` has an MIC of greater than 64 µg/mL (Acinetobacter baumannii; microbial growth, broth dilution; ATCCBAA1605).
For `O=C1C(=Nc2cccc(Cl)c2)c2ccccc2N1Cc1ccc([N+](=O)[O-])cc1`, the IC50 was 0.55 µM (B16; cell growth or viability, MTT; 48 h).
`Oc1cc(O)c2c(c1)O[C@H](c1cc(O)c(O)c(O)c1)[C@@H](O)C2` gave an inhibition zone of 11.6 mm (Streptococcus gordonii; microbial growth, disc diffusion; 500 µg/disc).
The MIC of `C[C@@H](O)[C@H]1C(=O)N2C(C(=O)O)=C(SCCN=CN)C[C@H]12` is reported as greater than 64 µg/mL (Acinetobacter baumannii; microbial growth, broth dilution; ATCCBAA1605).
For `CCC(C(=O)N1C(=O)C(=Nc2ccc(Cl)cc2Br)c2ccccc21)c1ccccc1` (stereo not shown), the IC50 was 27.1 µM (B16; cell growth or viability, MTT; 48 h).
The IC50 of `FC(F)(F)c1ccc(-c2cc(CNc3cccc4cccnc34)on2)cc1` is reported as 85.9 µM (Z-138; cell growth or viability, MTS; 72 h).
For `CN(C)CCNC(=O)c1ccc(-c2nc3ccc4[nH]ncc4c3c3c2CCCC3)c(F)c1`, the GI50 was 3.27 µM (G-361; cell growth or viability; 72 h).
With `O=c1oc2c(O)c(O)cc3c(=O)oc4c(O)c(O)cc1c4c23` the inhibition zone was 16 mm (Streptococcus gordonii; microbial growth, disc diffusion; 500 µg/disc).
For `CNC(C)C1CCC(N)C(OC2C(N)CC(N)C(OC3OCC(C)(O)C(NC)C3O)C2O)O1` (stereo not shown), the MBC was 32 mM (Acinetobacter baumannii; microbial killing, broth dilution; ATCC19606; 24 h).
`CCCCCCC#Cc1cncc(-c2nnc(SCc3ccc(Cl)cc3)n2CCCN)c1` gave an MIC of 16 µg/mL (≈ 34.2 µM) (Acinetobacter baumannii; microbial growth, broth dilution; ATCC17978).
`O=C1OC[C@H]2OC(O)[C@H](O)[C@@H](O)[C@@H]2OC(=O)c2cc(O)c(O)c(O)c2-c2c(O)c(O)c3oc(=O)c4c(c(O)c(O)c5oc(=O)c2c3c54)-c2c1cc(O)c(O)c2O` (mixture of isomers) has an MBC of 400 µg/mL (Streptococcus gordonii; microbial killing, broth dilution).
`Cc1cccc(N=C2C(=O)N(Cc3ccccc3)c3ccccc32)c1` gave an IC50 of 1.07 µM (B16; cell growth or viability, MTT; 48 h).
For `C[C@H]1[C@H](NC(=O)/C(=N\OC(C)(C)C(=O)O)c2csc(N)n2)C(=O)N1S(=O)(=O)O`, the MIC was greater than 64 µg/mL (Acinetobacter baumannii; microbial growth, broth dilution; ATCCBAA1605).
`O=C1C(=Nc2ccc(Cl)cc2)c2ccccc2N1Cc1cccc(Cl)c1` has an IC50 of 1.56 µM (B16; cell growth or viability, MTT; 48 h).
`O=C1O[C@H]2[C@@H]3OC(=O)c4cc(O)c(O)c(O)c4-c4c(O)c(O)c5oc(=O)c6c(c(O)c(O)c7oc(=O)c4c5c76)-c4c(cc(O)c(O)c4O)C(=O)OC[C@H]3OC(O)[C@@H]2OC(=O)c2cc(O)c(O)c(O)c2-c2c1cc(O)c(O)c2O` (mixture of isomers) gave an inhibition zone of 14.2 mm (Streptococcus gordonii; microbial growth, disc diffusion; 500 µg/disc).
The MIC of `CN(C)[C@@H]1C(O)=C(C(N)=O)C(=O)[C@@]2(O)C(O)=C3C(=O)c4c(O)cccc4[C@@](C)(O)[C@H]3C[C@@H]12` is reported as 4 µg/mL (≈ 9 µM) (Acinetobacter baumannii; microbial growth, broth dilution; ATCC19606).
`O=C1Nc2ccccc2C1=Nc1ccccc1Br` gave an IC50 of greater than 100 µM (B16; cell growth or viability, MTT; 48 h).
For `Cc1n[nH]c2ccc3nc(-c4ccc(C(=O)NCCN(C)C)cc4F)c4c(c3c12)CCCC4`, the GI50 was 1.58 µM (G-361; cell growth or viability; 72 h).
